The values that follow come from ChEMBL document CHEMBL5131470, “Structure-activity and structure-property relationship studies of spirocyclic chromanes with antimalarial activity” (Bioorg Med Chem, 2022).

Values after ≈ are worked out from the molar mass of the structure shown.

One series deals with Plasmodium falciparum. Kind of series: Antimalarial activity against chloroquine-resistant Plasmodium falciparum Dd2 assessed as inhibition of parasite growth incubated for 72 hrs by SYBR green I-based DNA quantification assay. In kind it is functional, organism-based. Particulars: Dd2, 72 h.
Series [1] is described as follows: Cytotoxicity against human HepG2 cells assessed as reduction in cell viability incubated for 48 hrs by MTS assay. In kind it is toxicity, cell-based. In short, it runs like this:
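HepG2 human hepatoma cells were seeded at 2,500 cells/well in 384-well plates and incubated 24 h. Serial compound dilutions (0–40 μM range) were added, then cells were incubated a further 48 h.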
A general note: Tetrazolium dyes change colour on reduction, which living cells bring about.

A short description of series [2]: Selectivity index, ratio of EC50 for cytotoxicity against human HepG2 cells to EC50 for antimalarial activity against chloroquine-resistant Plasmodium falciparum Dd2. Format: toxicity, cell-based. Conditions: read-out: Ratio EC50. A digest of the protocol:
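Human HepG2 hepatoma cells were seeded at 2,500 cells/well and grown 24 h. Serial dilutions of compound (0–40 μM) were then added for another 48 h. […] SI = EC50(HepG2)/EC50(Dd2).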

The nature of series [3]: Octanol-water distribution coefficient, logD of the compound at pH 3 by HPLC-based analysis. Format: physicochemical.
The nature of series [4]: Octanol-water distribution coefficient, logD of the compound at pH 7.4 by HPLC-based analysis. In kind it is physicochemical.
Series [5] can be described thus: Aqueous solubility of the compound at pH 2 by HPLC analysis. In kind it is physicochemical. Particulars: aqueous solution. A digest of the protocol: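 Aqueous solubility was measured at pH 2.0 with an in-house HPLC assay. Values are reported as bins: ≤10 μM, 10–20 μM, 20–40 μM, 40–80 μM and ≥80 μM.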
Series [6] can be described thus: Aqueous solubility of the compound at pH 6.5. Conditions: aqueous solution.

As to `O=C(Cc1ccc(F)c(F)c1)N1CCC2(CCc3ccc4ccccc4c3O2)CC1`, in the series with Plasmodium falciparum, the EC50 is over 2500 nM. For the same molecule, in series [1], the EC50 at 48 h came to 5000 nM. Further, in series [2], the selectivity ratio is under 1. The logD in series [3] is 4.02; in series [4], 4.04.
Turning to `CCN1CCC2(CCc3ccc4c(c3O2)CCCC4)CC1`, the 50% effective concentration (EC50) in the series on Plasmodium falciparum is over 2500 nM. Besides, the EC50 at 48 h in series [1] stood at 5000 nM. Also, the selectivity ratio in series [2] was under 1.
The like results for `O=C1CC2(CCN(CCCc3ccccc3)CC2)Oc2c1ccc1ccccc21` were, in that order, 480 nM, over 20000 nM and over 36.5.
Taken in the same sequence, the figures for `OC1CC2(CCN(Cc3ccccc3)CC2)Oc2c1ccc1ccccc21` (configuration not stated) were 930 nM, 6000 nM and 5.7.
The like results for `O=C1C[C@]2(CCCNC2)Oc2c1ccc1ccccc21` were, in that order, 1200 nM, 4000 nM and 2.4.
On to `c1ccc2c3c(ccc2c1)CCC1(CCN(CCC2CCCCC2)CC1)O3`, for which the EC50 in the series on Plasmodium falciparum amounted to 1470 nM. Also, the EC50 at 48 h in series [1] came out at 2000 nM. In series [2], the selectivity ratio stood at 1.1. The same molecule yielded a log distribution coefficient (logD) in series [4] of 4.74. The molecule also had a solubility in series [5] of 40 µM (≈ 14.5 µg/mL).
Turning to `O=C1C[C@]2(CCCN(CCc3ccc(F)c(F)c3)C2)Oc2c1ccc1ccccc21`, the EC50 in the series on Plasmodium falciparum turned out to be 1840 nM. In addition, the EC50 at 48 h in series [1] stood at 10000 nM. For the same molecule, the selectivity ratio in series [2] worked out at 5.8.
On to `CCN1CCC[C@]2(CC(O)c3ccc4ccccc4c3O2)C1` (some centres not stated), for which the EC50 in the series on Plasmodium falciparum was over 2500 nM. Also, the EC50 at 48 h in series [1] was over 20000 nM. Further, the selectivity ratio in series [2] is over 7.6.
Take `C1=CC2(CCNCC2)Oc2c1ccc1ccccc21`: the EC50 in the series on Plasmodium falciparum turned out to be 490 nM. Besides, the EC50 at 48 h in series [1] is over 20000 nM. For the same molecule, the selectivity ratio in series [2] was over 45.6.
Turning to `OC1C[C@@]2(CCCN(CCc3ccc(F)c(F)c3)C2)Oc2c1ccc1ccccc21` (some centres not stated), the EC50 with Plasmodium falciparum worked out at 610 nM. Also, the EC50 at 48 h in series [1] is over 20000 nM. Further, the selectivity ratio in series [2] is over 34.5.
In the case of `O=C(Cc1ccc(F)c(F)c1)N1CCC2(CC1)CC(O)c1ccc3ccccc3c1O2` (configuration not stated), the concentration for a half-maximal effect (EC50) with Plasmodium falciparum was over 2500 nM. Moreover, the EC50 at 48 h in series [1] came to 5000 nM. Further, the selectivity ratio in series [2] was under 1. The logD in series [3] is given as 2.04; in series [4] it was 2.46.
As to `O[C@@H](CN1CCC2(CC1)C[C@H](O)c1ccc3ccccc3c1O2)c1ccc(F)c(F)c1`, the EC50 in the series on Plasmodium falciparum was 1290 nM. The EC50 at 48 h in series [1] is over 20000 nM. In addition, the selectivity ratio in series [2] was over 15.
Regarding `c1ccc(CN2CCC3(CCc4ccc5ccccc5c4O3)CC2)cc1`, the EC50 with Plasmodium falciparum is over 2500 nM. Further, in series [1], the concentration giving a half-maximal response (EC50) at 48 h was over 20000 nM. Besides, in series [2], the selectivity ratio was determined as 4.
Consider `O[C@H](CN1CCC2(CC1)C[C@H](O)c1ccc3ccccc3c1O2)c1ccc(F)c(F)c1`, for which the half-maximal effective concentration (EC50) in the series with Plasmodium falciparum is 1790 nM. Moreover, the EC50 at 48 h in series [1] is over 20000 nM. The selectivity ratio in series [2] is 11.
On to `O=C1C[C@@]2(CCCN(CCc3ccc(F)c(F)c3)C2)Oc2c1ccc1ccccc21`, for which the EC50 in the series with Plasmodium falciparum turned out to be 330 nM. The EC50 at 48 h in series [1] is 14000 nM. Moreover, in series [2], the selectivity ratio is 34.2.
As for `O=C1CC2(CCN(C(=O)Cc3ccc(F)c(F)c3)CC2)Oc2c1ccc1ccccc21`, the EC50 in the series with Plasmodium falciparum is over 2500 nM. The EC50 at 48 h in series [1] is 18000 nM. Also, the selectivity ratio in series [2] is under 3.6. Also, the logD in series [3] was 4; in series [4] it was 4.03. Also, the solubility in series [6] is at most 10 µM.
For the molecule `OC1CC2(CCN(CCCc3ccccc3)CC2)Oc2c1ccc1ccccc21` (configuration not stated), the half-maximal effective concentration (EC50) with Plasmodium falciparum amounted to 650 nM. For the same molecule, in series [1], the half-maximal effective concentration (EC50) at 48 h amounted to 1000 nM. In addition, in series [2], the selectivity ratio came to 2.
The like results for `OC1CC2(CCN(CCc3ccccc3)CC2)Oc2c1ccc1ccccc21` (configuration not stated) were, in that order, 320 nM, over 20000 nM and over 68.9.
As for `O=C1C[C@@]2(CCCNC2)Oc2c1ccc1ccccc21`, the EC50 in the series on Plasmodium falciparum is 630 nM. Also, the EC50 at 48 h in series [1] worked out at 5000 nM. Further, the selectivity ratio in series [2] turned out to be 9.
The like results for `c1cc2c(c3c1CCCC3)OC1(CCNCC1)CC2` were, in that order, over 2500 nM, over 20000 nM and 4.
For `OC(CN1CCC2(CC1)CC(O)c1ccc3ccccc3c1O2)c1ccc(Cl)c(Cl)c1` (configuration not stated), the half-maximal effective concentration (EC50) with Plasmodium falciparum worked out at 1840 nM.
For the molecule `CCN1CCC[C@@]2(CC(O)c3ccc4ccccc4c3O2)C1` (some centres not stated), the half-maximal effective concentration (EC50) in the series on Plasmodium falciparum was 630 nM. Also, the EC50 at 48 h in series [1] is over 20000 nM. In addition, the selectivity ratio in series [2] is over 28.8.
In the case of `O=C1CC2(CCN(CC(O)c3ccc(Cl)c(Cl)c3)CC2)Oc2c1ccc1ccccc21` (configuration not stated), the half-maximal effective concentration (EC50) in the series on Plasmodium falciparum was over 2500 nM.
Turning to `Fc1ccc(CCN2CCC3(CCc4ccc5ccccc5c4O3)CC2)cc1F`, in the series on Plasmodium falciparum, the EC50 was 1910 nM. Besides, in series [1], the concentration for a half-maximal effect (EC50) at 48 h is over 20000 nM. For the same molecule, the selectivity ratio in series [2] is 4. The logD was 3.29 in series [3] and 4.51 in series [4]. Also, the concentration in solution in series [5] (solubility) was 20 µM (≈ 7.87 µg/mL).
For `O=C1CC2(CCN(Cc3ccccc3)CC2)Oc2c1ccc1ccccc21`, the EC50 in the series with Plasmodium falciparum is over 2500 nM. Further, the EC50 at 48 h in series [1] stood at 11000 nM. In series [2], the selectivity ratio is 4.
The like results for `CCN1CCC2(C=Cc3ccc4ccccc4c3O2)CC1` were, in that order, 1140 nM, 12000 nM and 9.7.
The like results for `c1ccc(CCCN2CCC3(CCc4ccc5ccccc5c4O3)CC2)cc1` were, in that order, 1410 nM, over 20000 nM and over 45.6.
The like results for `Fc1ccc(CCN2CCC3(C=Cc4ccc5ccccc5c4O3)CC2)cc1F` were, in that order, 1980 nM, 13000 nM and 7.2.
As for `O=C1CC2(CCN(CCc3ccccc3)CC2)Oc2c1ccc1ccccc21`, the EC50 in the series on Plasmodium falciparum worked out at 530 nM. Further, the EC50 at 48 h in series [1] turned out to be 8000 nM. In series [2], the selectivity ratio came to 14.
The like results for `CCN1CCC[C@]2(CC(=O)c3ccc4ccccc4c3O2)C1` were, in that order, over 2500 nM, 5000 nM and 1.3.
The like results for `O[C@@H]1CC2(CCN(C[C@H](O)c3ccc(F)c(F)c3)CC2)Oc2c1ccc1ccccc21` were, in that order, 1060 nM, 17000 nM and 16.
`Fc1ccc(CCN2CCC3(CCc4ccc5c(c4O3)CCCC5)CC2)cc1F`: the EC50 in the series with Plasmodium falciparum is over 2500 nM. Moreover, in series [1], the EC50 at 48 h was over 20000 nM. The selectivity ratio in series [2] was determined as 4.
In the case of `O=C1CC2(CCN(CCc3ccc(Cl)c(Cl)c3)CC2)Oc2c1ccc1ccccc21`, the EC50 with Plasmodium falciparum was over 2500 nM.
Regarding `CCN1CCC[C@@]2(CC(=O)c3ccc4ccccc4c3O2)C1`, the EC50 with Plasmodium falciparum is over 2500 nM. The EC50 at 48 h in series [1] turned out to be 8000 nM. For the same molecule, the selectivity ratio in series [2] was under 1.6.
Consider `OC1C[C@]2(CCCN(CCc3ccc(F)c(F)c3)C2)Oc2c1ccc1ccccc21` (some centres not stated), for which the EC50 in the series with Plasmodium falciparum is over 2500 nM. Moreover, the EC50 at 48 h in series [1] is 6000 nM. Moreover, the selectivity ratio in series [2] came to 1.9.
Regarding `c1ccc(CCN2CCC3(CCc4ccc5ccccc5c4O3)CC2)cc1`, the half-maximal effective concentration (EC50) in the series on Plasmodium falciparum was determined as 2060 nM. Further, the EC50 at 48 h in series [1] is over 20000 nM. Further, in series [2], the selectivity ratio was over 9.6.
In the case of `O[C@H](CN1CCC2(CC1)C[C@@H](O)c1ccc3ccccc3c1O2)c1ccc(F)c(F)c1`, the 50% effective concentration (EC50) in the series with Plasmodium falciparum is over 2500 nM. The EC50 at 48 h in series [1] came out at 17000 nM. Moreover, in series [2], the selectivity ratio is under 7.

By EC50 is commonly meant the concentration that produces a half-maximal response. For orientation: logD means lipophilicity at a set pH, counting ionised and neutral species. Low readings indicate a more hydrophilic compound, high ones a more lipophilic compound. The term solubility denotes the concentration that dissolves in the medium under given conditions. A higher solubility goes with much dissolved substance.
